The text below walks through data of ChEMBL document CHEMBL4304789, “Design, Synthesis, and Biological Evaluation of 2,4-Imidazolinedione Derivatives as HDAC6 Isoform-Selective Inhibitors” (ACS Med Chem Lett, 2019).

The structures appear in SMILES notation. Activity calls are given as the source filed them. No cut-off for these calls is given here.

The subject of one assay is HCT-116. Put plainly: Antiproliferative activity against human HCT116 cells incubated for 48 hrs by MTT assay. In kind it is functional, cell-based. As to conditions: HCT-116, 48 h.
The target in another assay is Histone deacetylase 9 (Homo sapiens, UniProt Q9UKV0). Put plainly: Inhibition of HDAC9 (unknown origin) using Ac-LeuGlyLys(tfa)-AMC as substrate preincubated for 5 mins followed by substrate addition and measured after 60 mins by fluorescence based assay.
Sequence of Histone deacetylase 9 (Q9UKV0 whole entry): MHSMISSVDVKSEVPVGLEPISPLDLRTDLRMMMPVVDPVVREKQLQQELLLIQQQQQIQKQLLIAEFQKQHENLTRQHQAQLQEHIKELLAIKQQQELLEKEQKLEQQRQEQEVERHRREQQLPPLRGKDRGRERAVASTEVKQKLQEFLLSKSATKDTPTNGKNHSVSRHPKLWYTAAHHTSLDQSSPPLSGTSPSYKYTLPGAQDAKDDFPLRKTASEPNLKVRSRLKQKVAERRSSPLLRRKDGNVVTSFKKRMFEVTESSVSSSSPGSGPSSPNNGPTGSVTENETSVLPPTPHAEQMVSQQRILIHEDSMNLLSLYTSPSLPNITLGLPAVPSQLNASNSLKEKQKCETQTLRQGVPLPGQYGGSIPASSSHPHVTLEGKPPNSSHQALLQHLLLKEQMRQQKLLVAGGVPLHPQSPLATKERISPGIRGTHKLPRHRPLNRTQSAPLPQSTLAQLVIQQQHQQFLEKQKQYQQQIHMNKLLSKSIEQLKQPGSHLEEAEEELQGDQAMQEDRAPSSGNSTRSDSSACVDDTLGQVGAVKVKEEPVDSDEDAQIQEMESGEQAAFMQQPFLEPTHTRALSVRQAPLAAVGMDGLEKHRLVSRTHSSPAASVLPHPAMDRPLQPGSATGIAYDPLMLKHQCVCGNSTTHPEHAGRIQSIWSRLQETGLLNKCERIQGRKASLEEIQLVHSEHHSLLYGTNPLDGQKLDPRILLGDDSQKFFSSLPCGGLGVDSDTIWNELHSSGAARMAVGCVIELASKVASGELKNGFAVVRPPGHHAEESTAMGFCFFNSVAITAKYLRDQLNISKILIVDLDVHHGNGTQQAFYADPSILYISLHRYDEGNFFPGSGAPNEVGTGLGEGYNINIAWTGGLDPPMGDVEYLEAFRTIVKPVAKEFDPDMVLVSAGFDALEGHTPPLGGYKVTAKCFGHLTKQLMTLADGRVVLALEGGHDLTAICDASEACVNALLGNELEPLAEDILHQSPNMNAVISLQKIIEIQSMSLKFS
The target in the next assay is Histone deacetylase 3 (Homo sapiens, UniProt O15379). Put plainly: Inhibition of HDAC3 (unknown origin) using Ac-LeuGlyLys(Ac)-AMC as substrate preincubated for 5 mins followed by substrate addition and measured after 60 mins by fluorescence based assay.
Sequence of Histone deacetylase 3 (O15379 whole entry): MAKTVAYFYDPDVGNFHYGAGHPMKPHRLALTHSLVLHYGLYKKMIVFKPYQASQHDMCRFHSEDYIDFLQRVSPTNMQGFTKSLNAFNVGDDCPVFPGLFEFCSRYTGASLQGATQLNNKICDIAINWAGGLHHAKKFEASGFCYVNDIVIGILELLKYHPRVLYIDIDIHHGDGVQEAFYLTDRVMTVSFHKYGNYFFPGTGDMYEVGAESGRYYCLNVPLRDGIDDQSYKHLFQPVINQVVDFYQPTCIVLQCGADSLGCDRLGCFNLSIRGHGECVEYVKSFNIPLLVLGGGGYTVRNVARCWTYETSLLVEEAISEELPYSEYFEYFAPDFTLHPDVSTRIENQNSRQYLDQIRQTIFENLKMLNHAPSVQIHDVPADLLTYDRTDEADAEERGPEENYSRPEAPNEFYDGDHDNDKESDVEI
Another assay deals with Histone deacetylase 2 (Homo sapiens, UniProt Q92769). Put plainly: Inhibition of HDAC2 (unknown origin) using Ac-LeuGlyLys(Ac)-AMC as substrate preincubated for 5 mins followed by substrate addition and measured after 60 mins by fluorescence based assay.
Sequence of Histone deacetylase 2 (Q92769 whole entry): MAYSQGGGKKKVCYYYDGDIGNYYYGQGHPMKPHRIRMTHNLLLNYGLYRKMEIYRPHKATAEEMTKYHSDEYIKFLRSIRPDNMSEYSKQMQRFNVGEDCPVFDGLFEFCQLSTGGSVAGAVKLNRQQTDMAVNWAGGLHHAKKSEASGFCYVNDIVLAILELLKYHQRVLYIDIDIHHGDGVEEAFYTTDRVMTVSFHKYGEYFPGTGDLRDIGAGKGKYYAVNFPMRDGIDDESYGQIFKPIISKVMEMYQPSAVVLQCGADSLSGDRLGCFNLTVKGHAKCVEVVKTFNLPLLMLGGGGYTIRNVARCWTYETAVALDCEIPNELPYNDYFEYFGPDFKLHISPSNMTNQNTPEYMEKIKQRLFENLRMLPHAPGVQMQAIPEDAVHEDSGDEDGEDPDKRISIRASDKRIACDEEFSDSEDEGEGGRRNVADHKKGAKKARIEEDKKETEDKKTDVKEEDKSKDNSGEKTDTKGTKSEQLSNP
The next assay addresses T1, Histone deacetylase 8 (Homo sapiens, UniProt Q9BY41).
T1 sequence (Q9BY41 whole entry): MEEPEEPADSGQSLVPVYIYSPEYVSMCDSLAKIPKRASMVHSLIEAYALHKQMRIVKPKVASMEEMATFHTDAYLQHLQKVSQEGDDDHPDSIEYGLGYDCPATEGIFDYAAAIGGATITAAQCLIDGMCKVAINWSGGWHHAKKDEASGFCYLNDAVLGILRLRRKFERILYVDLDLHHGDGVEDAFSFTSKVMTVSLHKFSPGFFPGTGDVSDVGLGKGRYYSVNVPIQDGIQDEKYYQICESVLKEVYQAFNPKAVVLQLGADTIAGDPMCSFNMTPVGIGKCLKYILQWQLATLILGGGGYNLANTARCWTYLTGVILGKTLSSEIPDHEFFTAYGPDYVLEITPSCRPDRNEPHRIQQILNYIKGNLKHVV
Put plainly: Inhibition of HDAC8 (unknown origin) using Ac-LeuGlyLys(tfa)-AMC as substrate preincubated for 5 mins followed by substrate addition and measured after 60 mins by fluorescence based assay.

A further assay deals with T2, Histone deacetylase 7 (Homo sapiens, UniProt Q8WUI4).
T2 sequence (Q8WUI4 whole entry): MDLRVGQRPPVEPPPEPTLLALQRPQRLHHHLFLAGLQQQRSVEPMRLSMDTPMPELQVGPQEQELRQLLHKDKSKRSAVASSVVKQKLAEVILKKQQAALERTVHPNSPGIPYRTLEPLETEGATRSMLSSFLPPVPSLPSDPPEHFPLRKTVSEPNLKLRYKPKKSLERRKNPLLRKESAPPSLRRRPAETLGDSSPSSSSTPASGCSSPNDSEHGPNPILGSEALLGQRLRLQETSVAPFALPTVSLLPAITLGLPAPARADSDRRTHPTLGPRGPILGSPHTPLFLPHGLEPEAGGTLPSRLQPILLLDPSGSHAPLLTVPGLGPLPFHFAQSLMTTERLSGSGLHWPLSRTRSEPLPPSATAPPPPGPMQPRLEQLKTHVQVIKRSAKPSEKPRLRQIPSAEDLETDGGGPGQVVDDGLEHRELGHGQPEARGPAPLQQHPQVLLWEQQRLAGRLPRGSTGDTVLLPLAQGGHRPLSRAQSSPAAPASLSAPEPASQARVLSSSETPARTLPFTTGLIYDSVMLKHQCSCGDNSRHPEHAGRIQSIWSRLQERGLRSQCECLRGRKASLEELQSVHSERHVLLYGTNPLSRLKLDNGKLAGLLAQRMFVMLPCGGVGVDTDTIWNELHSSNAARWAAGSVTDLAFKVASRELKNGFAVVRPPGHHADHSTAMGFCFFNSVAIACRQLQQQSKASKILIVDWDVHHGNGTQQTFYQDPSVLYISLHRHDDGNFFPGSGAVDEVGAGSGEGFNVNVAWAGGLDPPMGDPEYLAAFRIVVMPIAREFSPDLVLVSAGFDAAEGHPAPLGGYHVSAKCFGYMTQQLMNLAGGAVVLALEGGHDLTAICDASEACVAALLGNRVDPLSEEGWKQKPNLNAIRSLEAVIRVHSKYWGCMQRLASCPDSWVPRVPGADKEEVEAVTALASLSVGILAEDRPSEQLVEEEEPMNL
Put plainly: Inhibition of HDAC7 (unknown origin) using Ac-LeuGlyLys(tfa)-AMC as substrate preincubated for 5 mins followed by substrate addition and measured after 60 mins by fluorescence based assay.

For assay [1], the system named is HL-60. Put plainly: Induction of cell cycle arrest in human HL60 cells assessed as accumulation of cells at G1 phase at 0.25 to 0.45 uM incubated for 48 hrs by PI staining based flow cytometric analysis. Type of assay: functional. The gist of the method:
(§1)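 PI staining of HL-60 cells, with DMSO-treated cells as control, used to read cell-cycle phase distribution including G1 and subG1 fractions. Mean ± SD of at least three independent experiments.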

Assay [2] deals with HL-60. Put plainly: Induction of cell cycle arrest in human HL60 cells assessed as accumulation of cells at subG1 phase at 0.25 to 0.45 uM incubated for 48 hrs by PI staining based flow cytometric analysis. Type of assay: functional. A digest of the protocol:
as §1

The species entered for assay [3] is Homo sapiens. Put plainly: Selectivity ratio of IC50 for HDAC2 (unknown origin) to IC50 for HDAC6 (unknown origin). The gist of the method: (§2)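 Each isoform's IC50 comes from a dose–effect curve in an HDAC isoform inhibition panel, with replicates n ≥ 2. The ratio is that isoform's IC50 divided by the HDAC6 IC50.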
The species entered for assay [4] is Homo sapiens. Put plainly: Selectivity ratio of IC50 for HDAC8 (unknown origin) to IC50 for HDAC6 (unknown origin). A digest of the protocol:
as §2

The species entered for assay [5] is Homo sapiens. Put plainly: Selectivity ratio of IC50 for HDAC4 (unknown origin) to IC50 for HDAC6 (unknown origin). A digest of the protocol: as §2
The species named for assay [6] is Homo sapiens. Put plainly: Selectivity ratio of IC50 for HDAC9 (unknown origin) to IC50 for HDAC6 (unknown origin). The gist of the method: as §2
The subject of assay [7] is HL-60. Put plainly: Induction of apoptosis in human in human HL60 cells assessed as increase in caspase 3 activation at 0.25 to 0.75 uM using […] as substrate preincubated for 24 to 48 hrs followed by substrate addition and measured after 1.5 hrs by fluorescence based assay. Type of assay: functional, cell-based. A digest of the protocol: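 HL-60 cells exposed to 0.25, 0.45 and 0.75 μM for 24 and 48 h, with untreated cells as control; activated caspase 3 measured. Mean ± SD of at least three independent experiments; significance versus untreated control set at p < 0.05.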

The species entered for assay [8] is Homo sapiens. Put plainly: Selectivity ratio of IC50 for HDAC3 (unknown origin) to IC50 for HDAC6 (unknown origin). A digest of the protocol:
as §2

Assay [9] is filed under the species Homo sapiens. Put plainly: Selectivity ratio of IC50 for HDAC7 (unknown origin) to IC50 for HDAC6 (unknown origin). The gist of the method: as §2
The species entered for assay [10] is Homo sapiens. Put plainly: Selectivity ratio of IC50 for HDAC11 (unknown origin) to IC50 for HDAC6 (unknown origin). The gist of the method: as §2
The target of assay [11] is Histone deacetylase (Homo sapiens) (UniProt Q13547+O15379+Q9UBN7+Q92769+Q9UQL6+Q8WUI4+Q9BY41+Q96DB2+P56524+Q9UKV0+Q969S8). As to conditions: at 0.08 to 1.6 µM.
The species entered for assay [12] is Homo sapiens. Put plainly: Selectivity ratio of IC50 for HDAC1 (unknown origin) to IC50 for HDAC6 (unknown origin). The gist of the method: as §2

For `O=C(CCC1C(=O)N(c2ccc(Cl)cc2)C(=O)N1Cc1ccccc1)Nc1ccc(C(=O)NO)cc1` (configuration not stated), the IC50 in the assay with HCT-116 was determined as 2.25 µM; at Histone deacetylase 9, 15.2 µM; on Histone deacetylase 3, 0.096 µM; against Histone deacetylase 2 it was 0.203 µM; on Histone deacetylase 8, 3.6 µM; against Histone deacetylase 7 it was 8.8 µM.

Consider `O=C(CCC1C(=O)N(c2ccc(Cl)cc2)C(=O)N1Cc1ccc(Br)cc1)Nc1ccc(C(=O)NO)cc1` (configuration not stated), for which the concentration for half-maximal inhibition (IC50) in the assay on HCT-116 was 1.25 µM; on Histone deacetylase 9, 9.1 µM; against Histone deacetylase 3, 0.126 µM; at Histone deacetylase 2 it was 0.249 µM; against Histone deacetylase 8, 6.7 µM; against Histone deacetylase 7, 6 µM. Besides, the result in the assay on HL-60 [1] and in the assay on HL-60 [2] was Active.

For the compound `Cc1ccc(CN2C(=O)N(c3ccc(Cl)cc3)C(=O)C2CCC(=O)Nc2ccc(C(=O)NO)cc2)cc1` (configuration not stated), the Ratio IC50 is 63 in the assay listed under Homo sapiens [3]; > 20000 in the assay listed under Homo sapiens [4]; > 20000 in the assay filed under Homo sapiens [5]; > 20000 in the assay filed under Homo sapiens [6]; 53 in the assay filed under Homo sapiens [8]; > 20000 in the assay listed under Homo sapiens [9]. In addition, the values for the Ratio IC50 in the assay filed under Homo sapiens [10] and in the assay filed under Homo sapiens [12] were > 20000 and 218, respectively. Also, the IC50 was 0.83 µM with HCT-116; > 100 µM against Histone deacetylase 9; 0.235 µM against Histone deacetylase 3; 0.277 µM against Histone deacetylase 2; > 100 µM against Histone deacetylase 8; > 100 µM at Histone deacetylase 7. Moreover, the outcome in the assay on HL-60 [7], with HL-60 [1] and in the assay with HL-60 [2] was Active. In addition, in assay [11], the inhibition entry was “Active”.
